Published values collected from several papers.
Protocols differ between the studies behind these lines.
JAK2: Tyrosine-protein kinase JAK2 (JAK2, Homo sapiens, UniProt O60674)
JAK2 JH1: Tyrosine-protein kinase JAK2, JH1 (JAK2, Homo sapiens, UniProt O60674)

c1cc(CN2CCOCC2)cc(Nc2ncc(C3CC3)c(NCCc3c[nH]cn3)n2)c1 — remaining activity (JAK2; enzyme activity; inhibitor; radiometric; 1 µM): 82%
Cc1sc(C(=O)NC2COC2)cc1-n1cc(NC(=O)Nc2c(F)cccc2Cl)cn1 — remaining activity (JAK2; enzyme activity; inhibitor; 10 µM): 95%
CN1CC(Oc2cnc(C#N)cc2-c2ccn3nc(NC(=O)C4CC4)cc3c2)C1 — inhibition (JAK2; enzyme activity; inhibitor; 1 µM): -20%
Cc1ccc(Nc2nccc(N(C)c3ccc4c(C)n(C)nc4c3)n2)cc1S(N)(=O)=O — inhibition (JAK2; enzyme activity; inhibitor; 10 µM): 36%
COc1cc2ncnc(Nc3ccc(Oc4ccccc4)c(C)c3C)c2cc1OC — inhibition (JAK2 JH1; enzyme activity; inhibitor; 1 µM): -2%
Cc1nc(N2CC[C@@H](O)C2)ncc1-c1cc(C(F)(F)F)cc2[nH]ncc12 — remaining binding (JAK2 JH1; binding; competition with immobilised ligand; 1 µM): 61%
O=C(CSc1nc2nccnc2c(=O)n1CCc1ccccc1)Nc1nccs1 — inhibition (JAK2 JH1; enzyme activity; inhibitor; 10 µM): 2%
Nc1ncnc2occ(-c3ccc(NC(=O)Nc4cc(C(F)(F)F)ccc4F)cc3)c12 — remaining signal (JAK2 JH1; cell-free assay; inhibitor; 20 µM): 2%
C[C@@]1(Cc2ccc(C#N)cc2)C(=O)N(c2cc(Cl)cc(Cl)c2)c2ncc(C(=O)NC3(c4nc(C5CCC5)no4)CC3)n21 — remaining binding (JAK2 JH1; cell-free assay; competition with immobilised ligand; 1 µM): 100%
O=C1NC(=O)c2cc(Nc3ccc(F)cc3)c(Nc3ccc(F)cc3)cc21 — remaining signal (JAK2; cell-free assay; 0.5 µM): 94.6%
CN(c1nccc(-c2cnn3ncccc23)n1)C1CC1 — remaining signal (JAK2 JH1; cell-free assay; 1 µM): 100%
CN(C(=O)c1ccccc1)c1cc(N(C)c2ccc3c(c2)CCc2ccc(C(=O)NCCN4CCOCC4)cc2C3=O)ccc1F — remaining binding (JAK2 JH1; cell-free assay; competition with immobilised ligand; 1 µM): 100%
Cc1nn(CC(F)(F)F)cc1Nc1ncc(C2CC2)c(NCCCNC(=O)C2CCC2)n1 — remaining activity (JAK2; enzyme activity; inhibitor; radiometric; 1 µM): 99%
CS(=O)(=O)N1CCCC(NC(=O)[C@H](CCC2CCCCC2)NC(=O)c2ccc(CNc3ncnc4c3nnn4-c3ccccc3)cc2)C1 (stereo partly shown) — remaining binding (JAK2 JH1; cell-free assay; competition with immobilised ligand; 0.1 µM): 100%
Cc1nn(CC(F)(F)F)cc1Nc1nccc(NCCCNC(=O)C2CCC2)n1 — remaining activity (JAK2; enzyme activity; inhibitor; radiometric; 1 µM): 114%
COc1cccc(CNC(=O)c2nc3scc(COCc4ccc(C(=O)O)cc4)c3c(=O)[nH]2)c1 — remaining binding (JAK2 JH1; cell-free assay; competition with immobilised ligand; 1 µM): 100%
CCCS(=O)(=O)Nc1ccc(F)c(C(=O)c2c[nH]c3ncc(-c4ccc(Cl)cc4)cc23)c1F — inhibition (JAK2 JH1; enzyme activity; inhibitor; 1 µM): < 10%
Cc1c[nH]c2nccc(Oc3c(F)cc(Nc4cc(Cl)nc(N)n4)cc3F)c12 — remaining binding (JAK2 JH1; cell-free assay; competition with immobilised ligand; 0.1 µM): 75%
CCN(CC)CCNC(=O)c1c(C)[nH]c(/C=C2\C(=O)Nc3ccc(F)cc32)c1C — remaining signal (JAK2; cell-free assay; 0.5 µM): 88.8%
